ATG4B inhibitor: ATG4B protease inhibitors, primary screen, biochemical, fluorescence, uHTS | ATG4B cleavage of LC3-PLA2, NBD-HPC fluorescence, 1 h | inhibition, % at 8.33 µM | actives 0.51% (n = 340,000) | AID 504462, 2011; in the data active = inhibition above about 40%
Target sequence (Q9Y4P1 whole entry, looked up): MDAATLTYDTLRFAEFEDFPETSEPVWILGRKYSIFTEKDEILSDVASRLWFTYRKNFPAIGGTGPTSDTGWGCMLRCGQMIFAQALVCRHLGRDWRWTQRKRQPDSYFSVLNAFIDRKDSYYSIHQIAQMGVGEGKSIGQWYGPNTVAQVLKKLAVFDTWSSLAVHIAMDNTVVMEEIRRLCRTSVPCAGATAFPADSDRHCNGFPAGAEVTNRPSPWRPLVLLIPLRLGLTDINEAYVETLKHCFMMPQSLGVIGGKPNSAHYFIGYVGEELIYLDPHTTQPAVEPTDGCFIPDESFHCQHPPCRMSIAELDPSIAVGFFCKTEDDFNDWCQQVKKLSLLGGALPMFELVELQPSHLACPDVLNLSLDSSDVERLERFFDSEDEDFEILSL
Calb FLC: C. albicans growth inhibition with fluconazole, primary screen, CaCi-2 strain, Alamar Blue fluorescence. C. albicans CaCi-2 (fluconazole-resistant clinical isolate) + fluconazole, 48 h. growth inhibition, % (concentration not given with the values). actives 0.57% (n = 300,000). AID 1979, 2009;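 active = growth inhibition above about 58% in most replicates, limit read from the data, passing the limit was not always enough; inconclusive = exactly half the replicates above a set limit; inactive = most replicates below a set limit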;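 also: all wells also contain fluconazole at 8 µg/ml as a sub-toxic cotreatment; 0% = median of DMSO wells and 100% = median of geldanamycin control wells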
NLRP3 yeast inh: NALP3 inflammasome inhibitors in reconstituted yeast, primary screen, luminescence, uHTS | Yeast reconstituted NLRP3/ASC/caspase-1, beta-gal luminescence, 24 h | inhibition, % at 10 µM | actives 0.39% (n = 330,000);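 active = inhibition of 50% or more; inactive = inhibition below 50%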;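 also: plate controls were induced DMSO wells for no effect and uninduced yeast grown without galactose for full effect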
ALR inh: inhibitors of human ALR sulfhydryl oxidase, primary screen, biochemical, H2O2 detection, HRP-luminol luminescence, single point; FAD-linked sulfhydryl oxidase ALR (Homo sapiens), P55789; purified ALR, DTT oxidation; inhibition, % (concentration not given with the values); actives 3.8% (n = 290,000);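 active = mean replicate inhibition above about 79%, with every replicate also reaching it, limit read from the data; inconclusive = only one of the two criteria met; inactive = mean below limit and not every replicate reaching it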
UCH37 DUB inh: inhibitors of human UCH37 deubiquitinase, primary screen, biochemical, Ub-AMC cleavage, fluorescence | Ubiquitin carboxyl-terminal hydrolase isozyme L5 (Homo sapiens), Q9Y5K5 | purified proteasome/UCH37 | inhibition, % (no concentration beside the values) | actives 0.33% (n = 330,000);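 active = mean inhibition over replicate wells above about 20%, limit read from the data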;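 also: 0% = compound-free wells with enzyme and 100% = wells lacking proteasome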
Target sequence (Q9Y5K5 whole entry, looked up): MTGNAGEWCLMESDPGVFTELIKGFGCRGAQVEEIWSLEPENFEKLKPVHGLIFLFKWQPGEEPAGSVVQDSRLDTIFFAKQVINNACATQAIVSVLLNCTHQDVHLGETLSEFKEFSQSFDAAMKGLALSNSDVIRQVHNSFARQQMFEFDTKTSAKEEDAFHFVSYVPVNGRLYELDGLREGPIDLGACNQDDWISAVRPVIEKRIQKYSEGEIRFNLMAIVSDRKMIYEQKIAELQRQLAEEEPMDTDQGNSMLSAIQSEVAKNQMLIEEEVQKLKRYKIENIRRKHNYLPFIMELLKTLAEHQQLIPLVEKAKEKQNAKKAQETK
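Material: human UCH37 enzyme supplied as purified proteasome complex. Measure: % inhibition of Ub-AMC cleavage fluorescence. Medium: pH 7.4 Tris-HCl (50 mM) with ovalbumin, ATP-MgCl2, DTT. Times: 30 min preincubation with enzyme, 25 min cleavage at room temperature. Detection: AMC fluorescence intensity at 355/460 nm.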
NALP1 inh: NALP1 inflammasome inhibitors in reconstituted yeast, colorimetric, S. cerevisiae, triplicate retest | S. cerevisiae NALP1/ASC/caspase-1 growth, X-gal OD620, 72 h | inhibition, % at 10 µM | actives 0.61% (n = 280,000) | AID 2071, 2009; in the data active = inhibition mostly above about 24%, no sharp cut-off; inactive = mostly below about 32%
UCH37 reconfirm: retest of human UCH37 deubiquitinase inhibitors, confirmation, biochemical, Ub-AMC cleavage rate, fluorescence; shares compounds with UCH37 DUB inh; Proteasome-bound UCH37; inhibition, % at 20 µM; actives 27% (n = 480);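 active = average inhibition over replicates above about 50%, so the earlier screening hit is confirmed, limit read from the data; inactive = the rest, counted as false positives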;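 also: based on cleavage rate fitted by regression over a 30 min kinetic read; 0% = proteasome plus Ub-AMC and 100% = Ub-AMC without proteasome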
Active calls of the source: *; u = inconclusive; x = no result given. Shown are actives, neighbours in structure and some others; about 4.8% of the full set was active somewhere.

SMILES | ATG4B inhibitor | Calb FLC | NLRP3 yeast inh | ALR inh | UCH37 DUB inh | NALP1 inh | UCH37 reconfirm
O=C1C(Nc2ccc(O)cc2)=CC(=NS(=O)(=O)c2cccs2)c2ccccc21 | x | x | x | x | 75* | x | 42
O=C(NC1(O)C(=O)c2ccccc2C1=O)c1ccccc1 | 14 | -4 | 16 | 39 | 84* | x | 74*
O=S(=O)(O)c1cccc2c(N=Nc3ccc(O)c4ncccc34)cccc12 | 30 | 84* | x | 33 | 36* | 5 | 39
CC(=O)c1cccc(NC(=S)NCCC2=CCCCC2)c1 | 3 | -5 | 6 | 1 | 1 | -75 | x
COCCNC(=O)c1cc2c(=O)[nH]c3ccccc3c2s1 | -4 | -5 | -3 | -7 | -265 | -4 | x
C(=NNc1nc(N2CCCCC2)nc(N2CCCCC2)n1)c1c[nH]c2ccccc12 | x | x | x | x | 38* | x | -59
CCc1cccc(CC)c1NC(=O)CCCSc1nc2ccccc2s1 | 39 | -6 | 1 | -7 | 2 | 16 | x
Cc1ccccc1N1CCN(S(=O)(=O)c2ccccc2)CC1 | 37 | 3 | 22 | 1 | 2 | -127 | x
CN(CC(=O)Nc1ccccc1Cl)C(=O)COC(=O)c1ccc([N+](=O)[O-])s1 | -11 | x | 14 | -46 | 76* | x | 13
CSc1nc(Oc2ccc(Cl)cc2)c2sccc2n1 | 3 | -1 | 8 | -25 | 36* | 32 | 16
O=C(COC(=O)c1ccc([N+](=O)[O-])o1)NC1CCCC1 | -10 | x | 19 | x | 32* | x | 10
COc1cccc(OCC(O)CN2CCN(c3ccc(Cl)cc3)CC2)c1 (configuration not stated) | -10 | -9 | 36 | 45 | 6 | 7 | x
Cc1cc(C)n2nc(SCC(=O)NN=Cc3ccc(F)cc3)nc2n1 | x | x | x | x | 1 | x | x
CC(=O)NC1=C(NC2CCS(=O)(=O)C2)C(=O)c2ccccc2C1=O (configuration not stated) | -14 | 23 | 1 | -18 | 28* | 40 | 27
Cc1ccc(NC2=CC(=O)C(=O)c3ccccc32)cc1 | -3 | 101* | 22 | -35 | 46* | -32 | 55*
COc1cc(C=Nn2cnnc2-n2nc(C)cc2C)cc([N+](=O)[O-])c1O | x | x | x | x | 29* | x | 25
CCCCOC(=O)c1ccc(NC(=O)Nc2ccc(OC)c(OC)c2)cc1 | -23 | -3 | 13 | -18 | 38* | -5 | -16
O=C(NN=C/C(Br)=C/c1ccccc1)C(O)c1ccccc1 (configuration not stated) | x | x | x | x | 5 | x | x
O=c1c(C=NO)c(Nc2ccccc2)nc2ccccn12 | x | x | x | x | 5 | x | x
CC(=O)Nc1ccc(SCC(=O)c2cc(C)n(C)c2C)cc1 | -3 | 4 | 3 | 99* | 43* | -4 | -3
CCCNC(=O)C(Cc1cccc(C#N)c1)NC(=O)c1ccc(C#N)cc1 (configuration not stated) | 2 | x | 23 | -6 | 0 | x | x
CCOC(=O)N1CCN(C(=O)CS(=O)Cc2nc(-c3ccc(C)cc3)oc2C)CC1 (configuration not stated) | -17 | -4 | -7 | x | 0 | 8 | x
CC(=NNC(=O)CN(c1ccccc1Br)S(C)(=O)=O)c1ccc2c(c1)OCCO2 | x | x | x | x | 1 | x | x
NC(=O)COC(=O)c1ccc(Cl)c(S(=O)(=O)N(Cc2ccccc2)c2ccc(Cl)cc2)c1 | 18 | 18 | 16 | 0 | 39* | 39 | -37
Cc1[nH]n(-c2cccc3ccccc23)c(=O)c1C=Nc1sc2c(c1C#N)CCC2 | x | x | x | x | 10 | x | x
SMILES | ATG4B inhibitor | Calb FLC | NLRP3 yeast inh | ALR inh | UCH37 DUB inh | NALP1 inh | UCH37 reconfirm
CCC(C)/C(C)=N/NC(=O)c1ccc(CSc2nc3ccccc3s2)cc1 (configuration not stated) | 2 | 1 | 29 | 42 | x | 25 | x
COc1ccc(NC(=O)c2ccc(Br)o2)cc1 | 5 | -4 | 22 | -19 | 40* | 28 | 2
Cc1ncc(CO)c(C=NNC(=S)Nc2ccc(Cl)c(Cl)c2)c1O | x | x | x | x | -24 | x | x
Cc1[nH]n(-c2ccccc2)c(=O)c1C(C[N+](=O)[O-])c1ccc(Br)cc1 (configuration not stated) | 7 | -5 | 36 | 41 | 29* | 65* | -21
O=C(NN=Cc1cccnc1)c1ccccc1NS(=O)(=O)c1cccs1 | x | x | x | x | 6 | x | x
COc1ccc([N+](=O)[O-])cc1NC(=O)c1ccc(CN(c2ccc(C)c(C)c2)S(C)(=O)=O)cc1 | -9 | u | 4 | -9 | 47* | 27 | -2
CC(OC(=O)c1ccc([N+](=O)[O-])s1)C(=O)Nc1ncc(Cl)cc1Cl (configuration not stated) | -18 | 8 | 4 | -51 | 58* | 8 | 4
COc1ccccc1OCC(=O)N1CCCC(Nc2ccc(F)c(F)c2)C1 (configuration not stated) | -8 | 18 | 3 | 41 | -2 | 10 | x
CCN1CCN(C=Nc2nc(C)cs2)CC1 | x | x | x | x | 1 | x | x
CCCOc1ccc(C2=CC(=O)C[C@H](c3ccc(OC)cc3)C2)cc1 | 3 | x | 22 | -5 | 36* | x | -2
CC(Sc1nnc(-c2cccnc2)n1N)C(=O)NCCC1=CCCCC1 (configuration not stated) | -10 | x | 9 | x | 63* | x | 52*
COc1ccc(C2/C(=C(\O)c3ccc(OC)c(Cl)c3)C(=O)C(=O)N2CCN(C)C)cc1 (configuration not stated) | -6 | -2 | 28 | 4 | 34* | 4 | 14
O=C(NN=CC(c1ccccc1)c1ccccc1)c1ccccc1F | x | x | x | x | 0 | x | x
CC(=NNC(=O)C1CCCC1)c1ccc(Cl)cc1Cl | x | x | x | x | 3 | x | x
c1ccc(C[C@H]2CNCCN2CCCCC2CCCCC2)cc1 | 15 | -16 | 19 | -1 | 36* | x | 4
COc1ccc(C(=O)Nc2ccccc2C(=O)NN=Cc2ccncc2)cc1OC | x | x | x | x | -1 | x | x
O=C(c1ccccc1)C(CN1CCCCC1)c1ccccc1 (configuration not stated) | 1 | x | x | x | 3 | x | x
CC1Cc2ccccc2N1C(=O)COC(=O)c1ccc([N+](=O)[O-])o1 (configuration not stated) | -16 | x | 11 | -28 | 26* | x | 31
O=C(O)c1ccc(NN=C/C=C/c2ccc([N+](=O)[O-])o2)cc1 | x | x | x | x | 30* | x | 37
Cc1ccc(Cl)cc1NC1=C/C(=N\S(=O)(=O)c2cccs2)c2ccccc2C1=O | -1 | 42 | 16 | -27 | 43* | 5 | 31
C[C@@H](NCCc1ccc(O)cc1)[C@@H](O)c1ccc(O)cc1 | 3 | x | -4 | 19 | 5 | x | x
